Activity and IC50 data for five molecules are collected here from ChEMBL document CHEMBL2151035, “Diarylcyclopentendione metabolite obtained from a Preussia typharum isolate procured using an unconventional cultivation approach” (J Nat Prod, 2012).

The subject of test [1] is Radical scavenging activity. The test is described as follows: Antioxidant activity assessed as DPPH free radical scavenging activity up to 30 uM after 30 mins. The format is functional. A digest of the protocol:
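Samples from 10 mM DMSO stocks were diluted in 2-propanol and mixed with DPPH in 2-propanol (40 uM solution as added). Controls were ascorbic acid (positive) and 2-propanol vehicle (negative). Plates were shaken and left for 30 min, then absorbance was read at 520 nm. Percent inhibition was calculated against control wells, in triplicate. IC50 is the concentration scavenging 50% of DPPH radicals.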

Another test deals with Staphylococcus aureus. The test is described as follows: Antibacterial activity against methicillin-resistant Staphylococcus aureus up to 30 uM after 24 hrs. The class given is functional, organism-based.
A further test deals with Klebsiella pneumoniae. The test is described as follows: Antibacterial activity against Klebsiella pneumoniae up to 30 uM after 24 hrs. The class given is functional, organism-based.
The subject of another test is Aspergillus fumigatus. The test is described as follows: Antifungal activity against Aspergillus fumigatus up to 30 uM after 48 hrs. The format is functional, organism-based.
Test [2] deals with Radical scavenging activity. The test is described as follows: Antioxidant activity assessed as DPPH free radical scavenging activity after 30 mins. The format is functional. The essentials: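 Test samples taken up as 10 mM DMSO stocks, dissolved in 2-propanol. 50 μL of sample, or 2-propanol vehicle as negative control, mixed with 150 μL DPPH in 2-propanol (40 uM). Shaken, stood 30 min, absorbance read at 520 nm. Percent inhibition computed against control wells. Triplicates. IC50 taken as the concentration scavenging 50% of DPPH radicals. Ascorbic acid as positive control.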
(Loss of DPPH colour is used to gauge radical scavenging.)

Activity calls are given as the source filed them. The rule behind the calls is not given here.

As to `COc1cc(C2=CC(=O)[C@@](C)(c3ccc(O)c(OC)c3)C2=O)ccc1O`, the outcome (in test [1]; in the test with Staphylococcus aureus; in the test on Klebsiella pneumoniae; in the test on Aspergillus fumigatus) was inactive.

Regarding `COc1cc(C)c(Oc2cc(C)cc(O)c2)c(O)c1`, the result (in test [1]; in the test on Staphylococcus aureus; in the test on Klebsiella pneumoniae; in the test with Aspergillus fumigatus) was inactive.

As usually defined, the IC50 is the midpoint of a concentration-inhibition curve. For the molecule `COc1cc(C)c(Oc2cc(C)cc(OC)c2O)c(O)c1`, in test [2], the IC50 came out at 7.9 µM. Further, the result in the test with Staphylococcus aureus, in the test on Klebsiella pneumoniae and in the test on Aspergillus fumigatus was inactive.

As for `COc1cc(C)c(Oc2cc(C)cc(O)c2O)c(O)c1`, in test [2], the IC50 was 11.6 µM. The outcome in the test on Staphylococcus aureus, in the test on Klebsiella pneumoniae and with Aspergillus fumigatus was inactive.

As for `O=C1O[C@H]([C@@H](O)CO)C(O)=C1O` [ASCORBIC ACID], the IC50 in test [2] came to 5.6 µM.
